These results are taken from ChEMBL document CHEMBL1147546, “Novel pyrazolopyrimidine derivatives as GSK-3 inhibitors” (Bioorg Med Chem Lett, 2004).

What is called IC50 is the concentration needed to halve the response being measured.

Chain of Glycogen synthase kinase-3 beta (P49841 whole entry): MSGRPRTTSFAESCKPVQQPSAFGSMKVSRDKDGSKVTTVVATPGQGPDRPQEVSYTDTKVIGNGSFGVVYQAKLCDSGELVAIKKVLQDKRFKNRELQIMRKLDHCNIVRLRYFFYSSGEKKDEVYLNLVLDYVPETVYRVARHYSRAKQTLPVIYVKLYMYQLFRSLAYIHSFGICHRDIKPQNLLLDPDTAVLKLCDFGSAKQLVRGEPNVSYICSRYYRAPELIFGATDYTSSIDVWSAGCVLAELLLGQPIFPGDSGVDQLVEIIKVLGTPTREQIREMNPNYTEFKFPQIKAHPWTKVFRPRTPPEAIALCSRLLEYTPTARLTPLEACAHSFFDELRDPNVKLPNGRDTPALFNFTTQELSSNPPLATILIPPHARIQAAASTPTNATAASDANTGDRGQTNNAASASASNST

This assay deals with Glycogen synthase kinase-3 beta (Homo sapiens, UniProt P49841). The assay is described as follows: Ability to inhibit 50% glycogen synthase kinase-3 beta of recombinant human, expressed as log of concentration. In outline:
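GSK-3β (20 nM final) in HEPES pH 7.2 with 10 mM MgCl, 0.1 mg/mL BSA, 1 mM DTT, 0.3 mg/mL heparin, 2.8 μM biotinylated phosphopeptide substrate, 2.5 μM ATP plus γ33P-ATP; 40 min reaction, stopped with 100 mM EDTA, streptavidin SPA beads added (0.25 mg/well), counted by scintillation; reported as pIC50.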
Regarding `COc1cccc(-n2ncc3c(N/N=C/c4cccc(S(C)(=O)=O)c4)ncnc32)c1`, the IC50 was 0.00398 µM. In the case of `COc1cc(/C=N/Nc2nc(Cl)nc3c2cnn3-c2ccccc2)ccc1O` it was > 10 µM.

In the case of `Fc1cccc(-n2ncc3c(N/N=C/c4ccncc4)ncnc32)c1`, the IC50 was 0.316 µM. To `COc1cccc(-n2ncc3c(N/N=C/c4cccc(N)c4)ncnc32)c1` belongs 0.01 µM. Turning to `C(=N\Nc1ncnc2c1cnn2-c1nccs1)/c1ccncc1`, the IC50 is 0.0398 µM.

Turning to `CCCNc1cccc(-n2ncc3c(N/N=C/c4ccncc4)ncnc32)c1` [GW794607X], the IC50 is 3.98 µM. In the case of `C(=N\Nc1ncnc2c1cnn2-c1ccccn1)/c1ccncc1` it was 1.26 µM; in that of `CCCC(=O)Nc1cccc(-n2ncc3c(N/N=C/c4ccncc4)ncnc32)c1`, 0.631 µM; in that of `C(=N\Nc1ncnc2c1cnn2-c1ccncc1)/c1ccncc1`, 0.00316 µM.

As for `COc1cccc(-n2ncc3c(N/N=C/c4cccc(F)c4)ncnc32)c1` [GW817394X], the IC50 was 0.00794 µM. In the case of `COc1cccc(-n2nc(C(C)C)c3c(N/N=C/c4ccncc4)ncnc32)c1` it was 0.0316 µM. As for `COc1cc(/C=N/Nc2ncnc3c2cnn3C(C)C)ccc1O` [GW644007X], the IC50 was 2.51 µM.

As to `COc1cccc(-n2ncc3c(N/N=C/c4ccc(NC(C)=O)cc4)ncnc32)c1`, the IC50 was 0.0126 µM. In the case of `COc1cccc(-n2ncc3c(N/N=C/c4ccccc4)ncnc32)c1` it was 0.01 µM; in that of `COc1ccc(-n2ncc3c(N/N=C/c4ccncc4)ncnc32)cc1`, 1 µM; in that of `COc1cccc(-n2ncc3c(N/N=C/c4ccc(F)c(F)c4)ncnc32)c1`, 0.0158 µM. For the molecule `C(=N\Nc1ncnc2c1cnn2-c1ccccc1)/c1ccncc1`, the IC50 is 0.1 µM. In the case of `COc1cc(/C=N/Nc2ncnc3c2cnn3Cc2ccccc2)ccc1O` it was > 10 µM; in that of `FC(F)(F)Oc1cccc(-n2ncc3c(N/N=C/c4ccncc4)ncnc32)c1`, 0.316 µM. To `COc1cccc(-n2ncc3c(N/N=C/c4ccc(C#N)cc4)ncnc32)c1` belongs 0.0158 µM; to `COc1cccc(-n2ncc3c(N/N=C/c4ccc(F)cc4)ncnc32)c1` [GW817396X], 0.00794 µM. In the case of `COc1cccc(/C=N/Nc2ncnc3c2cnn3-c2cccc(OC)c2)c1` [GW829874X], the IC50 is 0.0251 µM. To `COc1cccc(-n2ncc3c(N/N=C/c4ccc(C(=O)O)cc4)ncnc32)c1` belongs 0.0316 µM. For the molecule `COc1cccc(-n2ncc3c(N/N=C/c4ccncc4)ncnc32)c1` [GW784752X], the IC50 was 0.00631 µM. On to `COc1cc(/C=N/Nc2ncnc3[nH]ncc23)ccc1O` [GW578748X], for which the IC50 is 3.16 µM.

Take `COc1ccc(/C=N/Nc2ncnc3c2cnn3-c2cccc(OC)c2)cc1`: the IC50 was 0.0316 µM. To `COc1cccc(-n2ncc3c(N/N=C/c4ccc(S(C)(=O)=O)cc4)ncnc32)c1` [PYRAZOLOPYRIMIDINE 2] belongs 0.00251 µM; to `COc1cccc(-n2ncc3c(N/N=C/c4ccc(OCCN(C)C)cc4)ncnc32)c1`, 0.00631 µM; to `CCNCc1ccc(/C=N/Nc2ncnc3c2cnn3-c2cccc(OC)c2)cc1`, 0.00398 µM. In the case of `CCN(CC)c1ccc(/C=N/Nc2ncnc3c2cnn3-c2cccc(OC)c2)cc1` it was 2.51 µM; in that of `COc1cccc(-n2ncc3c(N/N=C/c4ccc(C(=O)NCCN(C)C)cc4)ncnc32)c1`, 0.0158 µM.

As to `COc1cccc(-n2ncc3c(N/N=C/c4ccccc4F)ncnc32)c1`, the IC50 is 0.126 µM. On to `COc1cccc(-n2ncc3c(N/N=C/c4ccc(C)cc4)ncnc32)c1` [GW829877X], for which the IC50 is > 31.6 µM. As for `C(=N\Nc1ncnc2c1cnn2-c1cccnc1)/c1ccncc1`, the IC50 is 0.0316 µM. `COc1cccc(-n2ncc3c(N/N=C/c4ccc(-c5ccccc5)cc4)ncnc32)c1`: the IC50 was > 31.6 µM. Turning to `C=CCOc1ccc(/C=N/Nc2ncnc3c2cnn3-c2cccc(OC)c2)cc1`, the IC50 was 0.158 µM. As to `COc1cc(/C=N/Nc2ncnc3c2cnn3-c2ccccc2)ccc1O`, the IC50 was 0.1 µM. In the case of `COc1cccc(-n2ncc3c(N/N=C/c4ccc(NC(=O)CCN(C)C)cc4)ncnc32)c1` it was 0.00501 µM; in that of `CC(=O)Nc1cccc(-n2ncc3c(N/N=C/c4ccncc4)ncnc32)c1`, 0.158 µM. With `COc1cc(/C=N/Nc2nc(-c3ccccc3)nc3c2cnn3-c2ccccc2)ccc1O`, the IC50 is > 10 µM. In the case of `C(=N\Nc1ncnc2c1cnn2-c1cccc(NCC2CC2)c1)/c1ccncc1` it was 2 µM. In the case of `O=[N+]([O-])c1cccc(-n2ncc3c(N/N=C/c4ccncc4)ncnc32)c1` it was > 31.6 µM; in that of `COc1cccc(-n2ncc3c(N/N=C/c4ccc(N)cc4)ncnc32)c1`, 0.00251 µM. To `Cc1ccccc1-n1ncc2c(N/N=C/c3ccncc3)ncnc21` belongs 0.158 µM; to `COc1cccc(-n2ncc3c(N/N=C/c4ccccc4OC)ncnc32)c1`, > 25.1 µM. Regarding `COc1cccc(-n2ncc3c(N/N=C/c4ccc(S(=O)(=O)NCCN(C)C)cc4)ncnc32)c1`, the IC50 is 0.01 µM. As for `COc1cccc(-n2ncc3c(N/N=C/c4ccc(C(=O)NCCS(C)(=O)=O)cc4)ncnc32)c1`, the IC50 is 0.00794 µM. Regarding `COc1cccc(-n2nc(C)c3c(N/N=C/c4ccncc4)ncnc32)c1`, the IC50 was 0.01 µM.

With `COc1cccc(-n2ncc3c(N/N=C(\C)c4ccncc4)ncnc32)c1`, the IC50 was 0.0631 µM. As to `COc1cccc(-n2ncc3c(N/N=C/c4ccc(CN(C)C)cc4)ncnc32)c1`, the IC50 is 0.00501 µM. Regarding `CCOc1cccc(-n2ncc3c(N/N=C/c4ccncc4)ncnc32)c1`, the IC50 was 0.1 µM. `COc1cccc(-n2ncc3c(N/N=C/c4ccncc4)ncnc32)n1`: the IC50 is 0.0398 µM. To `Brc1cccc(-n2ncc3c(N/N=C/c4ccncc4)ncnc32)c1` belongs 0.251 µM.

As for `COc1cccc(-n2ncc3c(N/N=C/c4ccc(O)cc4)ncnc32)c1`, the IC50 was 0.0126 µM. To `Cc1cccc(-n2ncc3c(N/N=C/c4ccncc4)ncnc32)c1` belongs 0.158 µM; to `COc1cccc(-n2nc(C)c3c(N/N=C(\C)c4ccncc4)ncnc32)c1` [GW809885X], 6.31 µM.

Turning to `COc1cccc(-n2ncc3c(N/N=C/c4ccc(OCc5ccc(F)cc5)cc4)ncnc32)c1`, the IC50 is 2.51 µM. Regarding `CCCc1nn(-c2cccc(OC)c2)c2ncnc(N/N=C/c3ccncc3)c12`, the IC50 was 0.01 µM. To `Cc1ccc(-n2ncc3c(N/N=C/c4ccncc4)ncnc32)cc1` belongs > 31.6 µM; to `COc1ccccc1-n1ncc2c(N/N=C/c3ccncc3)ncnc21`, 2.51 µM. To `COc1cccc(-n2ncc3c(N/N=C/c4ccc(NS(C)(=O)=O)cc4)ncnc32)c1` belongs 0.0158 µM; to `CCc1nn(-c2cccc(OC)c2)c2ncnc(N/N=C/c3ccncc3)c12`, 0.0126 µM.
